Measurements reported in ChEMBL document CHEMBL1154765, “A series of alpha-amino acid ester prodrugs of camptothecin: in vitro hydrolysis and A549 human lung carcinoma cell cytotoxicity” (J Med Chem, 2010).

Assays:
[1] = Stability in phosphate buffer assessed as half life of prodrug hydrolysis at 5 mg at pH 6.6 by HPLC; type: physicochemical; conditions: in vitro
Outline: (§1)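 In 100 mM sodium phosphate buffer, 5 mg prodrug per 2 mL, shaken at 37 °C, triplicate runs. Timed aliquots dried, taken up in methanol, and quantified by HPLC with fluorescence detection. Prodrug loss fit to first-order decay, Ct versus C0; half-life obtained from the rate constant.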

[2] = Stability in phosphate buffer assessed as half life of prodrug hydrolysis at 5 mg at pH 7.4 by HPLC; type: physicochemical; conditions: in vitro; outline: as §1
[3] = Stability in phosphate buffer assessed as half life of camptothecin formation at 5 mg at pH 6.6 by HPLC; type: physicochemical; conditions: in vitro
Outline: (§2)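 Prodrug (5 mg) in 2 mL 100 mM sodium phosphate buffer on shaker at 37 °C, in triplicate. Aliquots taken at set times, dried, reconstituted in methanol, and analysed by HPLC with fluorescence detection. CPT appearance fit to first-order kinetics, Ct versus C∞; half-life derived from the rate constant.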

A549 = test: Cytotoxicity against human A549 cells after 48 hrs by MTT method; type: functional, cell-based; conditions: A549, 48 h
Outline: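 A549 cells grown in DMEM/F-12 with 10% FBS, 37 °C, 5% CO2; seeded 10,000 cells/well, attached 24 h, then exposed in triplicate to 30 dilutions for 48 h. Washed with PBS, MTT added 5 h at 37 °C in dark, crystals dissolved in SDS/DMF:water, absorbance 570 nm (reference 690 nm). Viability relative to drug-free controls; IC50 from variable-slope sigmoidal fit.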

[4] = Stability in phosphate buffer assessed as half life of prodrug hydrolysis at 5 mg at pH 7 by HPLC; type: physicochemical; outline: as §1
[5] = Stability in phosphate buffer assessed as half life of camptothecin formation at 5 mg at pH 7.4 by HPLC; type: physicochemical; conditions: in vitro; outline: as §2
[6] = Stability in phosphate buffer assessed as half life of camptothecin formation at 5 mg at pH 7 by HPLC; type: physicochemical; outline: as §2

Row | SMILES | t1/2 [1] [h] | t1/2 [2] [h] | t1/2 [3] [h] | IC50 (A549) [nM] | t1/2 [4] [h] | t1/2 [5] [h] | t1/2 [6] [h]
1 | CC[C@@]1(OC(=O)CN)C(=O)OCc2c1cc1n(c2=O)Cc2cc3ccccc3nc2-1 | 2.564 | 1.774 | 11.54 | 12.2 | 1.802 | 10.79 | 11.26
2 | CCC[C@@H](N)C(=O)O[C@]1(CC)C(=O)OCc2c1cc1n(c2=O)Cc2cc3ccccc3nc2-1 | 4.652 | 2.926 | 38.26 | 5.2 | 4.119 | 32.31 | 36.7
3 | CC[C@@H](N)C(=O)O[C@]1(CC)C(=O)OCc2c1cc1n(c2=O)Cc2cc3ccccc3nc2-1 | 4.68 | 2.934 | 28.25 | 4.1 | 3.197 | 25.34 | 26.27
4 | CC[C@@]1(OC(=O)[C@@H](C)N)C(=O)OCc2c1cc1n(c2=O)Cc2cc3ccccc3nc2-1 | 4.336 | 2.496 | 21.31 | 120 | 2.828 | 15.47 | 16.3
5 | CC[C@@]1(O)C(=O)OCc2c1cc1n(c2=O)Cc2cc3ccccc3nc2-1 [CAMPTOTHECIN] | – | – | – | 5.38 | – | – | –
